{
  "source": "ChEMBL document CHEMBL1135850",
  "about": "“P1 Phenethyl peptide boronic acid inhibitors of HCV NS3 protease” (Bioorg Med Chem Lett, 2002)",
  "note": "Peptide text beside a SMILES is read from it. * marks the point of attachment. X3 = CC1(C)[C@@H]2C[C@H]3OB([C@H](CCc4cccc(C(F)(F)F)c4)N*)O[C@@]3(C)[C@H]1C2; X5 = Cc1ccc(CC[C@H](N*)B2O[C@@H]3C[C@@H]4C[C@@H](C4(C)C)[C@]3(C)O2)c(C)c1; X7 = Cc1ccc(C)c(CC[C@H](N*)B2O[C@@H]3C[C@@H]4C[C@@H](C4(C)C)[C@]3(C)O2)c1; X2 = Cc1ccccc1CC[C@H](N*)B1O[C@@H]2C[C@@H]3C[C@@H](C3(C)C)[C@]2(C)O1",
  "data": [
    {"molecular_target": "T1, NS3 (Hepatitis C virus, UniProt A3EZJ3)", "assay": "Inhibitory concentration against Hepatitis C virus NS3 protease", "design": "species or system Hepacivirus hominis", "method_in_brief": "(§1)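 Continuous fluorescence assay with 4 nM NS3 protease plus NS4A cofactor peptide, in 50 mM Tris pH 7.0, 5 mM DTT, 50% glycerol, 2% CHAPS. Serially diluted inhibitors, given as boronic acid pinanediol esters, were preincubated with enzyme for 15 min. The reaction was started with the FRET ester substrate Ac-DED(EDANS)EEAbuψ[COO]ASK(DABCYL)-NH2 at ambient temperature and read at excitation 360 nm, emission 530 nm.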", "units": {"IC50": "nM"}, "values": [
      {"smiles": "Cc1ccccc1CC[C@H](NC(=O)[C@@H]1CCCN1C(=O)[C@@H](NC(=O)[C@@H](NC(=O)[C@H](CCC(=O)O)NC(=O)[C@@H](N)CC(=O)O)C(C)C)C(C)C)B1O[C@@H]2C[C@@H]3C[C@@H](C3(C)C)[C@]2(C)O1", "note": "(H-DEVVP-X2)", "IC50": 820},
      {"smiles": "Cc1ccc(C)c(CC[C@H](NC(=O)[C@@H]2CCCN2C(=O)[C@@H](NC(=O)[C@@H](NC(=O)[C@H](CCC(=O)O)NC(=O)[C@@H](N)CC(=O)O)C(C)C)C(C)C)B2O[C@@H]3C[C@@H]4C[C@@H](C4(C)C)[C@]3(C)O2)c1", "note": "(H-DEVVP-X7)", "IC50": 1000},
      {"smiles": "Cc1ccc(CC[C@H](NC(=O)[C@@H]2CCCN2C(=O)[C@@H](NC(=O)[C@@H](NC(=O)[C@H](CCC(=O)O)NC(=O)[C@@H](N)CC(=O)O)C(C)C)C(C)C)B2O[C@@H]3C[C@@H]4C[C@@H](C4(C)C)[C@]3(C)O2)c(C)c1", "note": "(H-DEVVP-X5)", "IC50": 530}
    ]},
    {"molecular_target": "T2, Neutrophil elastase (Homo sapiens, UniProt P08246)", "T2 sequence (P08246 whole entry)": "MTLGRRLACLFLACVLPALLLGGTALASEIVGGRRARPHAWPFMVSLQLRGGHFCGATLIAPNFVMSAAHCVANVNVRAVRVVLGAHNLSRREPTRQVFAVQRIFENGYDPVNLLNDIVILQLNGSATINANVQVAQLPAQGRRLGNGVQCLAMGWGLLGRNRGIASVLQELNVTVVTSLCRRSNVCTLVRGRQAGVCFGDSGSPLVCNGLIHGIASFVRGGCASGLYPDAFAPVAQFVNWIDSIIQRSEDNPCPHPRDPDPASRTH", "assay": "Inhibitory concentration against Human leukocyte Elastase", "method_in_brief": "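Human neutrophil elastase (stock 1 mg/mL in PBS with 10% glycerol) with MeO-Suc-Ala-Ala-Pro-Val-p-nitroanilide substrate in PBS at room temperature, DMSO ≤2%. Inhibitors were tested as pinanediol esters. Substrate hydrolysis was followed at 405 nm to derive kinetic parameters.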", "units": {"IC50": "nM"}, "values": [
      {"smiles": "CC(C)CCC[C@H](NC(=O)[C@H]1CCCN1C(=O)[C@@H](NC(=O)[C@@H](NC(=O)[C@H](CCC(=O)O)NC(=O)[C@@H](N)CC(=O)O)C(C)C)C(C)C)B1O[C@@H]2C[C@@H]3C[C@@H](C3(C)C)[C@]2(C)O1", "IC50": 7300},
      {"smiles": "CC(C)[C@H](NC(=O)[C@H](CCC(=O)O)NC(=O)[C@@H](N)CC(=O)O)C(=O)N[C@H](C(=O)N1CCC[C@@H]1C(=O)N[C@@H](CCc1ccc(Oc2ccccc2)cc1)B1O[C@@H]2C[C@@H]3C[C@@H](C3(C)C)[C@]2(C)O1)C(C)C", "IC50": 220},
      {"smiles": "CC(C)[C@H](NC(=O)[C@H](CCC(=O)O)NC(=O)[C@@H](N)CC(=O)O)C(=O)N[C@H](C(=O)N1CCC[C@@H]1C(=O)N[C@@H](CCc1ccc(C(F)(F)F)cc1)B1O[C@@H]2C[C@@H]3C[C@@H](C3(C)C)[C@]2(C)O1)C(C)C", "IC50": 1800},
      {"smiles": "CC(C)[C@H](NC(=O)[C@H](CCC(=O)O)NC(=O)[C@@H](N)CC(=O)O)C(=O)N[C@H](C(=O)N1CCC[C@@H]1C(=O)N[C@@H](CCc1ccccc1)B1O[C@@H]2C[C@@H]3C[C@@H](C3(C)C)[C@]2(C)O1)C(C)C", "IC50": 3500},
      {"smiles": "CC(C)[C@H](NC(=O)[C@H](CCC(=O)O)NC(=O)[C@@H](N)CC(=O)O)C(=O)N[C@H](C(=O)N1CCC[C@@H]1C(=O)N[C@@H](CCc1ccc(O)cc1)B1O[C@@H]2C[C@@H]3C[C@@H](C3(C)C)[C@]2(C)O1)C(C)C", "IC50": 900},
      {"smiles": "CC(C)[C@H](NC(=O)[C@H](CCC(=O)O)NC(=O)[C@@H](N)CC(=O)O)C(=O)N[C@H](C(=O)N1CCC[C@@H]1C(=O)N[C@@H](CCc1ccc(C2CCCCC2)cc1)B1O[C@@H]2C[C@@H]3C[C@@H](C3(C)C)[C@]2(C)O1)C(C)C", "IC50": 400},
      {"smiles": "COc1ccc(CC[C@H](NC(=O)[C@H]2CCCN2C(=O)[C@@H](NC(=O)[C@@H](NC(=O)[C@H](CCC(=O)O)NC(=O)[C@@H](N)CC(=O)O)C(C)C)C(C)C)B2O[C@@H]3C[C@@H]4C[C@@H](C4(C)C)[C@]3(C)O2)cc1", "IC50": 560},
      {"smiles": "Cc1cccc(CC[C@H](NC(=O)[C@H]2CCCN2C(=O)[C@@H](NC(=O)[C@@H](NC(=O)[C@H](CCC(=O)O)NC(=O)[C@@H](N)CC(=O)O)C(C)C)C(C)C)B2O[C@@H]3C[C@@H]4C[C@@H](C4(C)C)[C@]3(C)O2)c1", "IC50": 5700},
      {"smiles": "CC(C)[C@H](NC(=O)[C@H](CCC(=O)O)NC(=O)[C@@H](N)CC(=O)O)C(=O)N[C@H](C(=O)N1CCC[C@@H]1C(=O)N[C@@H](CCc1ccc(-c2ccccc2)cc1)B1O[C@@H]2C[C@@H]3C[C@@H](C3(C)C)[C@]2(C)O1)C(C)C", "IC50": 900},
      {"smiles": "CC(C)[C@H](NC(=O)[C@H](CCC(=O)O)NC(=O)[C@@H](N)CC(=O)O)C(=O)N[C@H](C(=O)N1CCC[C@@H]1C(=O)N[C@@H](CCc1ccc(F)cc1)B1O[C@@H]2C[C@@H]3C[C@@H](C3(C)C)[C@]2(C)O1)C(C)C", "IC50": 800},
      {"smiles": "CC[C@H](NC(=O)[C@H]1CCCN1C(=O)[C@@H](NC(=O)[C@@H](NC(=O)[C@H](CCC(=O)O)NC(=O)[C@@H](N)CC(=O)O)C(C)C)C(C)C)B1O[C@@H]2C[C@@H]3C[C@@H](C3(C)C)[C@]2(C)O1", "IC50": 20},
      {"smiles": "CC(C)[C@H](NC(=O)[C@H](CCC(=O)O)NC(=O)[C@@H](N)CC(=O)O)C(=O)N[C@H](C(=O)N1CCC[C@@H]1C(=O)N[C@@H](CCc1ccc(Br)cc1)B1O[C@@H]2C[C@@H]3C[C@@H](C3(C)C)[C@]2(C)O1)C(C)C", "IC50": 1600},
      {"smiles": "CC(C)[C@H](NC(=O)[C@H](CCC(=O)O)NC(=O)[C@@H](N)CC(=O)O)C(=O)N[C@H](C(=O)N1CCC[C@@H]1C(=O)N[C@@H](CCCCc1ccccc1)B1O[C@@H]2C[C@@H]3C[C@@H](C3(C)C)[C@]2(C)O1)C(C)C", "IC50": 400},
      {"smiles": "Cc1ccc(CC[C@H](NC(=O)[C@H]2CCCN2C(=O)[C@@H](NC(=O)[C@@H](NC(=O)[C@H](CCC(=O)O)NC(=O)[C@@H](N)CC(=O)O)C(C)C)C(C)C)B2O[C@@H]3C[C@@H]4C[C@@H](C4(C)C)[C@]3(C)O2)cc1", "IC50": 5000},
      {"smiles": "CC(C)[C@H](NC(=O)[C@H](CCC(=O)O)NC(=O)[C@@H](N)CC(=O)O)C(=O)N[C@H](C(=O)N1CCC[C@@H]1C(=O)N[C@@H](CCc1ccc(C(C)(C)C)cc1)B1O[C@@H]2C[C@@H]3C[C@@H](C3(C)C)[C@]2(C)O1)C(C)C", "IC50": 340},
      {"smiles": "CC(C)c1ccc(CC[C@H](NC(=O)[C@H]2CCCN2C(=O)[C@@H](NC(=O)[C@@H](NC(=O)[C@H](CCC(=O)O)NC(=O)[C@@H](N)CC(=O)O)C(C)C)C(C)C)B2O[C@@H]3C[C@@H]4C[C@@H](C4(C)C)[C@]3(C)O2)cc1", "IC50": 450},
      {"smiles": "CC(C)[C@H](NC(=O)[C@H](CCC(=O)O)NC(=O)[C@@H](N)CC(=O)O)C(=O)N[C@H](C(=O)N1CCC[C@@H]1C(=O)N[C@@H](CCc1ccc(Cl)cc1)B1O[C@@H]2C[C@@H]3C[C@@H](C3(C)C)[C@]2(C)O1)C(C)C", "IC50": 1400},
      {"smiles": "CC(C)C[C@H](NC(=O)[C@H]1CCCN1C(=O)[C@@H](NC(=O)[C@@H](NC(=O)[C@H](CCC(=O)O)NC(=O)[C@@H](N)CC(=O)O)C(C)C)C(C)C)B1O[C@@H]2C[C@@H]3C[C@@H](C3(C)C)[C@]2(C)O1", "IC50": 60}
    ]},
    {"molecular_target": "T1, NS3", "assay": "Binding affinity against Hepatitis C virus NS3 protease", "design": "species or system Hepacivirus hominis", "method_in_brief": "as §1", "units": {"Ki": "nM"}, "values": [
      {"smiles": "CC(C)[C@H](NC(=O)[C@H](CCC(=O)O)NC(=O)[C@@H](N)CC(=O)O)C(=O)N[C@H](C(=O)N1CCC[C@H]1C(=O)N[C@@H](CCc1cccc(C(F)(F)F)c1)B1O[C@@H]2C[C@@H]3C[C@@H](C3(C)C)[C@]2(C)O1)C(C)C", "note": "(H-DEVVP-X3)", "Ki": 25}
    ]}
  ]
}
